{"source": "ChEMBL document CHEMBL5150051", "about": "“Identification and Characterization of a Novel Indoleamine 2,3-Dioxygenase 1 Protein Degrader for Glioblastoma” (J Med Chem, 2022)", "key": {"[1]": {"target": "T1, Indoleamine 2,3-dioxygenase 1 (Homo sapiens, UniProt P14902)", "assay": "Inhibition of human IDO1 expressed in Escherichia coli BL21(DE3) using D-tryptophan as substrate assessed as formation of kynurenine production", "conditions": "DDE = dose-dependent effect"}, "[2]": {"target": "T2, Protein cereblon/Indoleamine 2,3-dioxygenase 1 (Homo sapiens, UniProt P14902+Q96SW2)", "assay": "Protac activity at IDO1/CRBN in IFNgamma-stimulated human U87 cells assessed as IDO1 degradation measured after 24 hrs by Western blotting analysis", "format": "cell-based", "method_in_brief": "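U87 cells given human IFNγ 50 ng/mL for 24 h to induce IDO1, then PROTAC over a dose range starting at 0.01 μM and rising to 30 μM for 24 h. Western blot read-out. IDO1 band densitometry normalized to untreated samples and fitted to give DC50, the concentration giving 50% IDO1 degradation. n = 3 independent experiments, mean ± SEM.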"}, "[3]": {"target": "T2, Protein cereblon/Indoleamine 2,3-dioxygenase 1", "assay": "Protac activity at IDO1/CRBN in IFNgamma-stimulated human SK-OV-3 cells assessed as IDO1 degradation by measuring decrease in intracellular protein level measured after 24 hrs by Western blotting analysis", "format": "cell-based", "conditions": "dose 1-10 µM, DDE = dose-dependent effect"}, "[4]": {"target": "T2, Protein cereblon/Indoleamine 2,3-dioxygenase 1", "assay": "Protac activity at IDO1/CRBN in IFNgamma-stimulated human PC-3 cells assessed as IDO1 degradation by measuring decrease in intracellular protein level measured after 24 hrs by Western blotting analysis", "format": "cell-based", "conditions": "dose 1-10 µM, DDE = dose-dependent effect"}, "[5]": {"target": "T2, Protein cereblon/Indoleamine 2,3-dioxygenase 1", "assay": "Protac activity at IDO1/CRBN in IFNgamma-stimulated human KNS-42 cells assessed as IDO1 degradation measured after 24 hrs by Western blotting analysis", "format": "cell-based", "conditions": "dose 0.1-10 µM, DDE = dose-dependent effect"}, "[6]": {"target": "T2, Protein cereblon/Indoleamine 2,3-dioxygenase 1", "assay": "Protac activity at CRBN/IDO1 in enzyme-null cDNA transfected in human U87 cells assessed as IDO1 degradation by measuring decrease in protein level measured at 0.1 to 10 uM after 24 hrs by Western blotting analysis", "format": "cell-based", "conditions": "dose 0.1-10 µM"}, "[7]": {"target": "T2, Protein cereblon/Indoleamine 2,3-dioxygenase 1", "assay": "Protac activity at CRBN/IDO1-FLAG expressed in human U87 cells assessed as IDO1 degradation at 10 uM measured in presence of IDO1 inhibitor BGB-7204 by immunoprecipitated ubiquitination assay", "format": "cell-based"}, "[8]": {"target": "T1, Indoleamine 2,3-dioxygenase 1", "assay": "Binding affinity to IDO1 (unknown origin) assessed as dissociation constant by bio-layer interferometry assay", "method_in_brief": "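Bio-layer interferometry measured binding to IDO1 at 30 °C in PBS with 0.5% DMSO. Kd, kon and koff were derived.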"}, "[9]": {"target": "T2, Protein cereblon/Indoleamine 2,3-dioxygenase 1", "assay": "Binding affinity to CRBN/IDO1 (unknown origin) assessed as ternary complex affinity by bio-layer interferometry assay", "format": "protein assay", "method_in_brief": "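For the ternary complex, compound was preincubated with a 25-fold molar excess of CRBN, and binding of this binary complex to IDO1 was followed in real time.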"}, "[10]": {"target": "T2, Protein cereblon/Indoleamine 2,3-dioxygenase 1", "assay": "Protac activity at CRBN/IDO1 non-enzyme mediated NF-kappaB signal in IFNgamma-stimulated human U87 cells assessed as decrease in p65 phosphorylation at 0.1 to 10 uM measured after 24 hrs Western blotting assay", "format": "cell-based", "conditions": "dose 0.1-10 µM", "method_in_brief": "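IFNγ-stimulated cells were induced for 24 h, then treated at several concentrations for 24 h. Lysates were western blotted for IDO1, phospho-p65, total p65 and GAPDH.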"}, "[11]": {"target": "T2, Protein cereblon/Indoleamine 2,3-dioxygenase 1", "assay": "Protac activity at CRBN/IDO1 in human U87 cells assessed as decrease in phosphorylated NF-kappaB p65 in nucleus at 1 to 10 uM measured after 24 hrs by Western blot analysis", "format": "cell-based", "conditions": "dose 1-10 µM"}, "[12]": {"assay": "Toxicity in C57BL/6 mouse assessed as mortality at 100 mg/kg, ip treated 5 days/week for 3 weeks", "format": "organism-based", "conditions": "in vivo, 504 h"}, "[13]": {"assay": "Drug uptake in C57BL/6 mouse intestine at 50 mg/kg, ip treated 5 days/week for 3 weeks by LC/MS/MS analysis", "format": "ADME, organism-based", "conditions": "in vivo, 504 h"}, "[14]": {"assay": "Drug uptake in C57BL/6 mouse pancreas at 50 mg/kg, ip treated 5 days/week for 3 weeks by LC/MS/MS analysis", "format": "ADME, organism-based", "conditions": "in vivo, 504 h"}, "[15]": {"assay": "Drug uptake in C57BL/6 mouse intestine at 100 mg/kg, ip treated 5 days/week for 3 weeks by LC/MS/MS analysis", "format": "ADME, organism-based", "conditions": "in vivo, 504 h"}, "[16]": {"assay": "Drug uptake in C57BL/6 mouse liver at 100 mg/kg, ip treated 5 days/week for 3 weeks by LC/MS/MS analysis", "format": "ADME, organism-based", "conditions": "in vivo, 504 h"}, "[17]": {"assay": "Cmax in C57BL/6 mouse brain at 25 mg/kg, ip", "format": "ADME, organism-based", "parameters": "dose 25 mg/kg, route ip"}}, "note": "pEC50, pKd: −log10 of the molar value. The source made the active and inactive calls. No cut-off for these calls is given here.", "data": [{"smiles": "C[C@@H](C(=O)Nc1ccc(OC2CCN(C(=O)CCOCCOCCNc3cccc4c3C(=O)N(C3CCC(=O)NC3=O)C4=O)CC2)cc1)[C@H]1CC[C@@H](c2ccnc3ccc(F)cc32)CC1", "note": "(some centres not stated)", "values": [{"measurement": "Activity", "setting": "[1]", "result": "Dde"}, {"measurement": "pEC50", "setting": "[2]", "result": 6.48}, {"measurement": "Activity", "setting": "[3]", "result": "Dde"}, {"measurement": "Activity", "setting": "[4]", "result": "Dde"}, {"measurement": "Activity", "setting": "[5]", "result": "Dde"}, {"measurement": "Activity", "setting": "[6]", "result": "Active"}, {"measurement": "Activity", "setting": "[7]", "result": "Active"}, {"measurement": "pKd", "setting": "[8]", "result": 6.19}, {"measurement": "K", "setting": "[9]", "result": 117, "unit": "nM"}, {"measurement": "Activity", "setting": "[10]", "result": "Active"}, {"measurement": "Activity", "setting": "[11]", "result": "Active"}, {"measurement": "Activity", "setting": "[12]", "result": "Toxic"}, {"measurement": "Drug uptake", "setting": "[13]", "result": "Active"}, {"measurement": "Drug uptake", "setting": "[14]", "result": "Active"}, {"measurement": "Drug uptake", "setting": "[15]", "result": "Active"}, {"measurement": "Drug uptake", "setting": "[16]", "result": "Active"}, {"measurement": "Cmax", "setting": "[17]", "result": 2000, "unit": "nM"}]}]}
